Laboratory results from ChEMBL document CHEMBL1275252, “First survey of metallo-beta-lactamases in clinical isolates of Pseudomonas aeruginosa in a German university hospital” (2010).
Values after ≈ are worked out from the molar mass of the structure shown.

How the values were obtained:
Assay type in all cases: functional
Pseudomonas aeruginosa [1] = assay: Antimicrobial activity against metallo-beta-lactamase-negative Pseudomonas aeruginosa isolate PA507
In short: (§1)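 MBL-negative clinical P. aeruginosa isolates with reduced imipenem susceptibility, collected at the study hospital, some from cystic fibrosis patients. Species identity was confirmed by automated Gram-negative identification card. MIC was read in μg/ml.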

Pseudomonas aeruginosa [2] = assay: Antimicrobial activity against metallo-beta-lactamase-negative Pseudomonas aeruginosa isolate PA479
Pseudomonas aeruginosa [3] = assay: Antimicrobial activity against Pseudomonas aeruginosa isolate PA469 expressing VIM-2 beta-lactamase
Pseudomonas aeruginosa [4] = assay: Antimicrobial activity against metallo-beta-lactamase-negative Pseudomonas aeruginosa isolate PA483
Pseudomonas aeruginosa [5] = assay: Antimicrobial activity against Pseudomonas aeruginosa isolate PA465 expressing VIM-2 beta-lactamase
Pseudomonas aeruginosa [6] = assay: Antimicrobial activity against metallo-beta-lactamase-negative Pseudomonas aeruginosa isolate PA460
Pseudomonas aeruginosa [7] = assay: Antimicrobial activity against Pseudomonas aeruginosa isolate PA475 expressing VIM-2 beta-lactamase
Pseudomonas aeruginosa [8] = assay: Antimicrobial activity against Pseudomonas aeruginosa isolate PA481 expressing VIM-2 beta-lactamase
Pseudomonas aeruginosa [9] = assay: Antimicrobial activity against Pseudomonas aeruginosa isolate PA399 expressing VIM-2 beta-lactamase
Pseudomonas aeruginosa [10] = assay: Antimicrobial activity against metallo-beta-lactamase-negative Pseudomonas aeruginosa isolate PA459; in short: as §1
Pseudomonas aeruginosa [11] = assay: Antimicrobial activity against Pseudomonas aeruginosa isolate PA462 expressing VIM-2 beta-lactamase
Pseudomonas aeruginosa [12] = assay: Antimicrobial activity against Pseudomonas aeruginosa isolate PA510 expressing VIM-2 beta-lactamase
Pseudomonas aeruginosa [13] = assay: Antimicrobial activity against Pseudomonas aeruginosa isolate PA500 expressing VIM-1 beta-lactamase
Pseudomonas aeruginosa [14] = assay: Antimicrobial activity against Pseudomonas aeruginosa isolate PA477 expressing VIM-2 beta-lactamase
Pseudomonas aeruginosa [15] = assay: Antimicrobial activity against metallo-beta-lactamase-negative Pseudomonas aeruginosa isolate PA509
Pseudomonas aeruginosa [16] = assay: Antimicrobial activity against metallo-beta-lactamase-negative Pseudomonas aeruginosa isolate PA494

| Molecule | MIC (Pseudomonas aeruginosa [1]) | MIC (Pseudomonas aeruginosa [2]) | MIC (Pseudomonas aeruginosa [3]) | MIC (Pseudomonas aeruginosa [4]) | MIC (Pseudomonas aeruginosa [5]) | MIC (Pseudomonas aeruginosa [6]) | MIC (Pseudomonas aeruginosa [7]) | MIC (Pseudomonas aeruginosa [8]) | MIC (Pseudomonas aeruginosa [9]) | MIC (Pseudomonas aeruginosa [10]) | MIC (Pseudomonas aeruginosa [11]) | MIC (Pseudomonas aeruginosa [12]) | MIC (Pseudomonas aeruginosa [13]) | MIC (Pseudomonas aeruginosa [14]) | MIC (Pseudomonas aeruginosa [15]) | MIC (Pseudomonas aeruginosa [16]) |
| --- | --- | --- | --- | --- | --- | --- | --- | --- | --- | --- | --- | --- | --- | --- | --- | --- |
| GENTAMICIN | > 16 mg/L | > 16 mg/L | > 16 mg/L | 1 mg/L | > 16 mg/L | > 16 mg/L | > 16 mg/L | > 16 mg/L | > 16 mg/L | 1 mg/L | > 16 mg/L | > 16 mg/L | > 16 mg/L | > 16 mg/L | > 16 mg/L | 8 mg/L |
| C[C@@H](O)[C@H]1C(=O)N2C(C(=O)O)=C(S[C@@H]3CN[C@H](C(=O)N(C)C)C3)[C@H](C)[C@H]12 [MEROPENEM] | 4 mg/L (≈ 10.4 µM) | ≥ 16 mg/L | ≥ 16 mg/L | ≥ 16 mg/L | ≥ 16 mg/L | 8 mg/L (≈ 20.9 µM) | ≥ 16 mg/L | ≥ 16 mg/L | ≥ 16 mg/L | 8 mg/L (≈ 20.9 µM) | ≥ 16 mg/L | ≥ 16 mg/L | ≥ 16 mg/L | ≥ 16 mg/L | ≥ 16 mg/L | 8 mg/L (≈ 20.9 µM) |
| COLISTIN | 1 mg/L | 1 mg/L | 1 mg/L | 1 mg/L | 2 mg/L | 1 mg/L | 1 mg/L | 1 mg/L | 1 mg/L | 1 mg/L | 1 mg/L | 1 mg/L | 1 mg/L | 1 mg/L | 2 mg/L | 1 mg/L |
| C[C@H]1[C@H](NC(=O)/C(=N\OC(C)(C)C(=O)O)c2csc(N)n2)C(=O)N1S(=O)(=O)O [AZTREONAM] | 16 mg/L (≈ 36.7 µM) | 32 mg/L (≈ 73.5 µM) | 16 mg/L (≈ 36.7 µM) | 64 mg/L (≈ 147 µM) | 16 mg/L (≈ 36.7 µM) | 16 mg/L (≈ 36.7 µM) | 16 mg/L (≈ 36.7 µM) | 16 mg/L (≈ 36.7 µM) | 16 mg/L (≈ 36.7 µM) | 16 mg/L (≈ 36.7 µM) | 16 mg/L (≈ 36.7 µM) | ≥ 64 mg/L | 4 mg/L (≈ 9.19 µM) | 16 mg/L (≈ 36.7 µM) | 8 mg/L (≈ 18.4 µM) | 16 mg/L (≈ 36.7 µM) |
| CO/N=C(\C(=O)N[C@@H]1C(=O)N2C(C(=O)[O-])=C(C[N+]3(C)CCCC3)CS[C@H]12)c1csc(N)n1 [CEFEPIME] | – | ≥ 64 mg/L | ≥ 64 mg/L | 32 mg/L (≈ 66.6 µM) | ≥ 64 mg/L | – | ≥ 64 mg/L | ≥ 64 mg/L | ≥ 64 mg/L | 8 mg/L (≈ 16.6 µM) | ≥ 64 mg/L | ≥ 64 mg/L | ≥ 64 mg/L | ≥ 64 mg/L | 16 mg/L (≈ 33.3 µM) | 8 mg/L (≈ 16.6 µM) |
